Measured values published in ChEMBL document CHEMBL4219184, “Design, synthesis, and biological evaluation of new B-RafV600E kinase inhibitors” (Bioorg Med Chem, 2018).
pIC50: −log10 of the molar value. Calls of active or inactive are those of the source. The rule behind the calls is not given here.

Experiments:
HT-29 = assay: Antiproliferative activity against human HT-29 cells harboring BRAF V600E mutant after 48 hrs by MTT assay; type: functional, cell-based; details: HT-29, 48 h
Summary of the method: (§1)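 MTT assay. Cells seeded at 10^4 per well in 96-well plates and left 24 h. Compounds then added at 0.01, 0.1, 1, 10 and 100 µM for 48 h. IC50 values calculated from the viability data.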

HCT-116 = assay: Antiproliferative activity against wild type BRAF expressing human HCT116 cells after 48 hrs by MTT assay; type: functional, cell-based; details: HCT-116, 48 h; summary of the method: as §1
[1] = target: Serine/threonine-protein kinase B-raf (Mus musculus, UniProt P28028, V600E); assay: Inhibition of mouse full length GST-tagged BRAF V600E mutant using recombinant human full length N-terminal His-tagged MEK1 as substrate preincubated for 1 hr followed by substrate addition measured after 25 mins by Nu-page gel-based phosphor screen analysis
[2] = Antiproliferative activity against wild type BRAF expressing human WM1361 cells after 48 hrs by MTT assay; type: functional; details: WM1361, 48 h; summary of the method: as §1
A-375 [3] = assay: Antiproliferative activity against human A375 cells harboring BRAF V600E mutant after 48 hrs by MTT assay; type: functional, cell-based; details: A-375, 48 h; summary of the method: as §1
A-375 [4] = assay: Induction of apoptosis in human A375 cells assessed as viable cells at 1 uM after 24 hrs by Annexin V-FITC/propidium iodide double staining-based flow cytometry (reference value: 96.2%); type: functional; details: A-375, 24 h, read-out: Activity
A-375 [5] = assay: Induction of apoptosis in human A375 cells assessed as early apoptotic cells at 1 uM after 24 hrs by Annexin V-FITC/propidium iodide double staining-based flow cytometry (reference value: 1.19%); type: functional
[6] = tested on: Serine/threonine-protein kinase B-raf (Homo sapiens), P15056 [V600E]; assay: Inhibition of BRAF V600E mutant in human A375 cells assessed as reduction in ERK phosphorylation by Western blot analysis; type: cell-based
Summary of the method: (§2)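 Cells in 6-well plates were lysed in RIPA with PMSF on ice for 30 min and cleared at 12,000 g, 4 °C. Protein was measured by BCA, run on SDS-PAGE and moved to PVDF. Blots were blocked in 5% milk/TBST, given primary antibodies (1:500–1:1000) overnight at 4 °C, then HRP secondaries (1:5000–1:10000) for 1 h. Bands were detected by ECL.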

A-375 [7] = assay: Induction of apoptosis in human A375 cells assessed as viable cells at 4 uM after 24 hrs by Annexin V-FITC/propidium iodide double staining-based flow cytometry (reference value: 96.2%); type: functional; details: A-375, 24 h, read-out: Activity
A-375 [8] = assay: Induction of apoptosis in human A375 cells assessed as necrotic cells at 2 uM after 24 hrs by Annexin V-FITC/propidium iodide double staining-based flow cytometry (reference value: 0.227%); type: functional
[9] = target: T1, Serine/threonine-protein kinase B-raf (Homo sapiens, UniProt P15056); assay: Inhibition of wild type BRAF in human WM1361 cells assessed as reduction in ERK phosphorylation at 0.5 uM by Western blot analysis; type: cell-based; summary of the method: as §2
A-375 [10] = assay: Induction of apoptosis in human A375 cells assessed as early apoptotic cells at 4 uM after 24 hrs by Annexin V-FITC/propidium iodide double staining-based flow cytometry (reference value: 1.19%); type: functional
A-375 [11] = assay: Induction of apoptosis in human A375 cells assessed as late apoptotic cells at 1 uM after 24 hrs by Annexin V-FITC/propidium iodide double staining-based flow cytometry (reference value: 2.36%); type: functional
A-375 [12] = assay: Induction of apoptosis in human A375 cells assessed as necrotic cells at 4 uM after 24 hrs by Annexin V-FITC/propidium iodide double staining-based flow cytometry (reference value: 0.227%); type: functional
A-375 [13] = assay: Induction of apoptosis in human A375 cells assessed as necrotic cells at 1 uM after 24 hrs by Annexin V-FITC/propidium iodide double staining-based flow cytometry (reference value: 0.227%); type: functional
[14] = target: T1, Serine/threonine-protein kinase B-raf; assay: Induction of wild type BRAF activation in human WM1361 cells assessed as increase in ERK phosphorylation up to 0.15 uM by Western blot analysis; type: cell-based; summary of the method: as §2
A-375 [15] = assay: Induction of apoptosis in human A375 cells assessed as viable cells at 2 uM after 24 hrs by Annexin V-FITC/propidium iodide double staining-based flow cytometry (reference value: 96.2%); type: functional; details: A-375, 24 h, read-out: Activity
A-375 [16] = assay: Effect on total ERK protein levels in human A375 cells at 0.05 to 5 uM by Western blot analysis; type: ADME, cell-based; details: a-375, 5 µM; summary of the method: as §2
[17] = target: T1, Serine/threonine-protein kinase B-raf; assay: Induction of wild type BRAF activation in human WM1361 cells assessed as increase in MEK phosphorylation up to 0.15 uM by Western blot analysis; type: cell-based; summary of the method: as §2
A-375 [18] = assay: Induction of apoptosis in human A375 cells assessed as late apoptotic cells at 4 uM after 24 hrs by Annexin V-FITC/propidium iodide double staining-based flow cytometry (reference value: 2.36%); type: functional
[19] = target: T1, Serine/threonine-protein kinase B-raf; assay: Inhibition of wild type BRAF in human WM1361 cells assessed as reduction in MEK phosphorylation at 0.5 uM by Western blot analysis; type: cell-based; summary of the method: as §2
A-375 [20] = assay: Induction of apoptosis in human A375 cells assessed as late apoptotic cells at 2 uM after 24 hrs by Annexin V-FITC/propidium iodide double staining-based flow cytometry (reference value: 2.36%); type: functional
A-375 [21] = assay: Induction of apoptosis in human A375 cells assessed as early apoptotic cells at 2 uM after 24 hrs by Annexin V-FITC/propidium iodide double staining-based flow cytometry (reference value: 1.19%); type: functional
A-375 [22] = assay: Effect on total MEK protein levels in human A375 cells at 0.05 to 5 uM by Western blot analysis; type: ADME, cell-based; details: a-375, 5 µM; summary of the method: as §2
A-375 [23] = assay: Induction of apoptosis in human A375 cells after 24 hrs by Annexin V-FITC/propidium iodide double staining-based flow cytometry; type: functional, cell-based
[24] = tested on: Serine/threonine-protein kinase B-raf (Homo sapiens), P15056 [V600E]; assay: Inhibition of BRAF V600E mutant in human A375 cells assessed as reduction in MEK phosphorylation by Western blot analysis; type: cell-based; summary of the method: as §2

Sequence of Serine/threonine-protein kinase B-raf (Mus musculus, UniProt P28028, V600E) (P28028 whole entry, looked up, stated change not applied): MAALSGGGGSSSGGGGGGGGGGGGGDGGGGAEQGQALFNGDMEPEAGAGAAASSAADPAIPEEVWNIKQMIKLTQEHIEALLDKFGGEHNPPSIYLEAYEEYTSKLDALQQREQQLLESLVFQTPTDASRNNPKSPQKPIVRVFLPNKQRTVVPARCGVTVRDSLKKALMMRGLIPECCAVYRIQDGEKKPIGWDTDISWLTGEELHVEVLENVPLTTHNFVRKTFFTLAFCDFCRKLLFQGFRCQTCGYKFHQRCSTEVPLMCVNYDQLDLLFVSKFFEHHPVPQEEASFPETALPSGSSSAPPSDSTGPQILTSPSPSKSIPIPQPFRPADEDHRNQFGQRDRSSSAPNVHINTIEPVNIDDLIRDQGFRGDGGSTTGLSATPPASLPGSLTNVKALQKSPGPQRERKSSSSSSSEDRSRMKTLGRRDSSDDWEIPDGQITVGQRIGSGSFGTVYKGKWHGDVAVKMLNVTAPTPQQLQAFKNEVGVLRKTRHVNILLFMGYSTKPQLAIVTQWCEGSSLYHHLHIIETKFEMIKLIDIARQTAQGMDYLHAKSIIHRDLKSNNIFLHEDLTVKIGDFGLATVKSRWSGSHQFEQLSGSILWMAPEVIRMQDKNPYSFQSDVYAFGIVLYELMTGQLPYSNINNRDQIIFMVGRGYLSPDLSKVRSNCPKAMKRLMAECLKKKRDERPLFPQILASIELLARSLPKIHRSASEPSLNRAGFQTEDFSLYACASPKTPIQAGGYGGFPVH
T1 sequence (P15056 whole entry): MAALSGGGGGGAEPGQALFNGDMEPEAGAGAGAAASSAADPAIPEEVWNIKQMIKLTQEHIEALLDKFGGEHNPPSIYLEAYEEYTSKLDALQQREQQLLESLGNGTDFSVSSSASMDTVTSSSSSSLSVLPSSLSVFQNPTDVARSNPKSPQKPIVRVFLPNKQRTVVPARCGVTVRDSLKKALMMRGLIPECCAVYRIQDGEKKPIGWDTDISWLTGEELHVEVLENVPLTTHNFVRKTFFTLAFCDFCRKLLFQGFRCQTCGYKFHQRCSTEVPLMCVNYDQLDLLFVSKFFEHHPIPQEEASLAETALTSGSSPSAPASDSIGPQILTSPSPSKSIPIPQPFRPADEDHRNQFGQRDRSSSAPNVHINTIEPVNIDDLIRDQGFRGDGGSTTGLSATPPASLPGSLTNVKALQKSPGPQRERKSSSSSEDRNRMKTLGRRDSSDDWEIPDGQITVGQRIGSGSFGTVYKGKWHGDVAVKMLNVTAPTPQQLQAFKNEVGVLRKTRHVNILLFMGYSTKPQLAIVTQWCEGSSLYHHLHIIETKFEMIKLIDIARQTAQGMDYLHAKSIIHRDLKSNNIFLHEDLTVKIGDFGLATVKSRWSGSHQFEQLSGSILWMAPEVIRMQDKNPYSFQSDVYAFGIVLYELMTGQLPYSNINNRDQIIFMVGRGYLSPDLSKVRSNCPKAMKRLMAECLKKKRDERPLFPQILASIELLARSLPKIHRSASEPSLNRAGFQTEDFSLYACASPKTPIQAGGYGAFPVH
Sequence of Serine/threonine-protein kinase B-raf (Homo sapiens), P15056 [V600E] (P15056 whole entry V600E): as the sequence (P15056 whole entry) above, with V600E counted along it

For CC(C)(C)c1ccc(C(=O)Nc2cccc(C(=O)Nc3ccc4[nH]ncc4c3)c2)cc1, the pIC50 (HT-29) was 4.96, the pIC50 (HCT-116) was 4.58 and the pIC50 [1] was 6.12. For the same molecule, the pIC50 [2] was 4.74 and the pIC50 (A-375 [3]) was 5.55.
O=C(Nc1cccc(C(=O)Nc2ccc3[nH]ncc3c2)c1)c1ccc(Br)cc1 gave a pIC50 (HT-29) of 4.84, a pIC50 (HCT-116) of 4.53 and a pIC50 [1] of 5.56. The pIC50 [2] was 4.61 and the pIC50 (A-375 [3]) was 5.24.
O=C(Nc1ccc2[nH]ncc2c1)c1cccc(NC(=O)c2ccc(Br)cn2)c1 gave a pIC50 (HT-29) of 5.02, a pIC50 (HCT-116) of 4.65 and a pIC50 [1] of 6.34. The pIC50 [2] was 4.71 and the pIC50 (A-375 [3]) was 5.12.
Work on O=C(Nc1cccc(C(=O)Nc2ccc3[nH]ncc3c2)c1)c1cccc(Cl)c1 yielded a pIC50 (HT-29) of 4.69, a pIC50 (HCT-116) of 4.58 and a pIC50 [1] of 5.31. It also gave a pIC50 [2] of 4.59 and a pIC50 (A-375 [3]) of 5.01.
With O=C(Nc1cccc(C(=O)Nc2ccc3[nH]ncc3c2)c1)c1ccc(C(F)(F)F)cc1 the pIC50 (HT-29) was 5.36, the viability at 1 µM (A-375 [4]) was 80.3% and the pIC50 (HCT-116) was 4.73. The Activity (A-375 [5]) was 8.05%, the inhibition [6] was “Dose-dependent effect” and the viability at 4 µM (A-375 [7]) was 71%. For the same molecule, the Activity (A-375 [8]) was 1.05%, the inhibition [9] was “Active” and the Activity (A-375 [10]) was 12.2%. For the same molecule, the Activity (A-375 [11]) was 10.1%, the Activity (A-375 [12]) was 0.652% and the pIC50 [1] was 6.74. The Activity (A-375 [13]) was 1.56%, the Activity [14] was “Not Active” and the pIC50 [2] was 4.89. The viability at 2 µM (A-375 [15]) was 73.7%, the Activity (A-375 [16]) was “Non-Toxic” and the Activity [17] was “Not Active”. The Activity (A-375 [18]) was 16.1%, the inhibition [19] was “Active” and the Activity (A-375 [20]) was 14.6%. For the same molecule, the Activity (A-375 [21]) was 10.7%, the Activity (A-375 [22]) was “Non-Toxic” and the Activity (A-375 [23]) was “Dose-dependent effect”. The pIC50 (A-375 [3]) was 5.71 and the inhibition [24] was “Dose-dependent effect”.
Work on O=C(Nc1ccc2[nH]ncc2c1)c1cccc(NC(=O)c2cccc(Cl)n2)c1 yielded a pIC50 (HT-29) of 4.91, a pIC50 (HCT-116) of 4.60 and a pIC50 [1] of 5.98. For the same molecule, the pIC50 [2] was 4.57 and the pIC50 (A-375 [3]) was 5.05.
Molecule O=C(Nc1ccc2[nH]ccc2c1)c1cccc(NC(=O)c2ccccn2)c1 has a pIC50 (HT-29) of 4.98, a pIC50 (HCT-116) of 4.62 and a pIC50 [1] of 5.45. The pIC50 [2] was 4.76 and the pIC50 (A-375 [3]) was 5.24.
Molecule Cc1cccc(C(=O)Nc2cccc(C(=O)Nc3ccc4[nH]ncc4c3)c2)n1 has a pIC50 (HT-29) of 4.94, a pIC50 (HCT-116) of 4.60 and a pIC50 [1] of 6.09. The pIC50 [2] was 4.67 and the pIC50 (A-375 [3]) was 5.13.
Work on O=C(Nc1cccc(C(=O)Nc2ccc3[nH]ccc3c2)c1)c1ccccc1 yielded a pIC50 (HT-29) of 4.97, a pIC50 (HCT-116) of 4.67 and a pIC50 [1] of 5.68. It also gave a pIC50 [2] of 4.61 and a pIC50 (A-375 [3]) of 5.19.
For O=C(Nc1ccc2[nH]ncc2c1)c1cccc(NC(=O)c2ccccn2)c1, the pIC50 (HT-29) was 4.76, the pIC50 (HCT-116) was 4.45 and the pIC50 [1] was 5.39. The pIC50 [2] was 4.55 and the pIC50 (A-375 [3]) was 5.08.
Molecule O=C(Nc1cccc(C(=O)Nc2ccc3[nH]ncc3c2)c1)c1ccc(Cl)cc1 has a pIC50 (HT-29) of 4.75, a pIC50 (HCT-116) of 4.49 and a pIC50 [1] of 5.52. For the same molecule, the pIC50 [2] was 4.51 and the pIC50 (A-375 [3]) was 5.12.
With O=C(Nc1cccc(C(=O)Nc2ccc3[nH]ccc3c2)c1)c1ccc(Cl)cc1 the pIC50 (HT-29) was 4.95, the pIC50 (HCT-116) was 4.65 and the pIC50 [1] was 5.58. For the same molecule, the pIC50 [2] was 4.71 and the pIC50 (A-375 [3]) was 5.17.
O=C(Nc1cccc(C(=O)Nc2ccc3[nH]ncc3c2)c1)c1cccc(F)c1 showed a pIC50 (HT-29) of 4.72, a pIC50 (HCT-116) of 4.69 and a pIC50 [1] of 5.06. For the same molecule, the pIC50 [2] was 4.42 and the pIC50 (A-375 [3]) was 4.91.
With O=C(Nc1cccc(C(=O)Nc2ccc3[nH]ncc3c2)c1)c1ccccc1 the pIC50 (HT-29) was 4.79, the pIC50 (HCT-116) was 4.51 and the pIC50 [1] was 5.28. The pIC50 [2] was 4.45 and the pIC50 (A-375 [3]) was 5.04.
With O=C(Nc1ccc2[nH]ncc2c1)c1cccc(NC(=O)c2cc(Cl)ccn2)c1 the pIC50 (HT-29) was 5.05, the pIC50 (HCT-116) was 4.71 and the pIC50 [1] was 5.94. The pIC50 [2] was 4.79 and the pIC50 (A-375 [3]) was 5.34.
Molecule O=C(Nc1cccc(C(=O)Nc2ccc3[nH]ncc3c2)c1)c1ccc(Oc2ccccc2)cc1 has a pIC50 (HT-29) of 4.73, a pIC50 (HCT-116) of 4.43 and a pIC50 [1] of 5.28. The pIC50 [2] was 4.53 and the pIC50 (A-375 [3]) was 5.02.
O=C(Nc1cccc(C(=O)Nc2ccc3[nH]ncc3c2)c1)c1ccc(F)cc1 gave a pIC50 (HT-29) of 4.91, a pIC50 (HCT-116) of 4.44 and a pIC50 [1] of 5.80. The pIC50 [2] was 4.53 and the pIC50 (A-375 [3]) was 5.15.
O=C(Nc1cccc(C(=O)Nc2ccc3[nH]ccc3c2)c1)c1ccc(Oc2ccccc2)cc1 gave a pIC50 (HT-29) of 4.68, a pIC50 (HCT-116) of 4.45 and a pIC50 [1] of 5.24. For the same molecule, the pIC50 [2] was 4.66 and the pIC50 (A-375 [3]) was 4.98.
Molecule CNC(=O)c1cc(Oc2ccc(NC(=O)Nc3ccc(Cl)c(C(F)(F)F)c3)cc2)ccn1 [SORAFENIB] has a pIC50 (HT-29) of 5.07, a pIC50 (HCT-116) of 4.63 and a pIC50 [2] of 4.78. The pIC50 (A-375 [3]) was 5.47.
Molecule O=C(Nc1ccc2[nH]ccc2c1)c1cccc(NC(=O)c2cccc(Cl)n2)c1 has a pIC50 (HT-29) of 4.71, a pIC50 (HCT-116) of 4.45 and a pIC50 [1] of 5.18. The pIC50 [2] was 4.72 and the pIC50 (A-375 [3]) was 5.07.
